The text below walks through data of ChEMBL document CHEMBL1132163 (Bioorg Med Chem Lett, 1999).

For assay [1], the target named is T1, Cyclin-dependent kinase 1 (Homo sapiens, UniProt P06493). Description: Inhibitory activity against cyclin-dependent kinase 1 (CDK1) was determined.
For assay [2], the target named is T2, Epidermal growth factor receptor (Homo sapiens, UniProt P00533). The assay can be described thus: Inhibit of epidermal growth factor receptor (EGFR).
Assay [3] concerns the target Protein kinase C alpha type (Homo sapiens, UniProt P17252). Description: Inhibition of Protein kinase C alpha.
The target in assay [4] is cAMP-dependent protein kinase (PKA) (Homo sapiens, UniProt P22694+P17612+P22612). The assay can be described thus: Inhibition of Protein kinase A. The format is protein assay.
Assay [5] is described as follows: Inhibition of human bladder carcinoma T24 cell proliferation. The format is functional, cell-based, T-24. The essentials: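 T24 cells seeded 1.5 x 10^3/well, attached overnight (16-18h), washed with serum-free medium, exposed to serial drug dilutions 4-5 days (≥2-3 control divisions); duplicates per concentration. Fixed 3.3% glutaraldehyde, methylene blue 0.05% stain, eluted 3% HCl, OD 665nm.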

Assay [6] concerns the target T1, Cyclin-dependent kinase 1. Description: Inhibition of cyclin-dependent kinase 1 (CDK1) (Not active).
Assay [7] addresses T2, Epidermal growth factor receptor. The assay can be described thus: Inhibition of epidermal growth factor receptor (EGFR) (inactive).

Bounds are passed on as bounds.

T1 sequence (P06493 whole entry): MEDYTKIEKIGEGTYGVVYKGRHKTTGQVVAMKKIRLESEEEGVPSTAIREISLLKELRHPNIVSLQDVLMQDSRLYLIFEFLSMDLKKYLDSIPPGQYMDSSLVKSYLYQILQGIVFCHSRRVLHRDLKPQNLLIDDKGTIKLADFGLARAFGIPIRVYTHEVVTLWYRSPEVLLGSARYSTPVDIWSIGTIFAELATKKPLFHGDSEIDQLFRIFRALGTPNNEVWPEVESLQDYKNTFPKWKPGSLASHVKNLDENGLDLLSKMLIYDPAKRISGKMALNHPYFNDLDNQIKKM
T2 sequence (P00533 whole entry): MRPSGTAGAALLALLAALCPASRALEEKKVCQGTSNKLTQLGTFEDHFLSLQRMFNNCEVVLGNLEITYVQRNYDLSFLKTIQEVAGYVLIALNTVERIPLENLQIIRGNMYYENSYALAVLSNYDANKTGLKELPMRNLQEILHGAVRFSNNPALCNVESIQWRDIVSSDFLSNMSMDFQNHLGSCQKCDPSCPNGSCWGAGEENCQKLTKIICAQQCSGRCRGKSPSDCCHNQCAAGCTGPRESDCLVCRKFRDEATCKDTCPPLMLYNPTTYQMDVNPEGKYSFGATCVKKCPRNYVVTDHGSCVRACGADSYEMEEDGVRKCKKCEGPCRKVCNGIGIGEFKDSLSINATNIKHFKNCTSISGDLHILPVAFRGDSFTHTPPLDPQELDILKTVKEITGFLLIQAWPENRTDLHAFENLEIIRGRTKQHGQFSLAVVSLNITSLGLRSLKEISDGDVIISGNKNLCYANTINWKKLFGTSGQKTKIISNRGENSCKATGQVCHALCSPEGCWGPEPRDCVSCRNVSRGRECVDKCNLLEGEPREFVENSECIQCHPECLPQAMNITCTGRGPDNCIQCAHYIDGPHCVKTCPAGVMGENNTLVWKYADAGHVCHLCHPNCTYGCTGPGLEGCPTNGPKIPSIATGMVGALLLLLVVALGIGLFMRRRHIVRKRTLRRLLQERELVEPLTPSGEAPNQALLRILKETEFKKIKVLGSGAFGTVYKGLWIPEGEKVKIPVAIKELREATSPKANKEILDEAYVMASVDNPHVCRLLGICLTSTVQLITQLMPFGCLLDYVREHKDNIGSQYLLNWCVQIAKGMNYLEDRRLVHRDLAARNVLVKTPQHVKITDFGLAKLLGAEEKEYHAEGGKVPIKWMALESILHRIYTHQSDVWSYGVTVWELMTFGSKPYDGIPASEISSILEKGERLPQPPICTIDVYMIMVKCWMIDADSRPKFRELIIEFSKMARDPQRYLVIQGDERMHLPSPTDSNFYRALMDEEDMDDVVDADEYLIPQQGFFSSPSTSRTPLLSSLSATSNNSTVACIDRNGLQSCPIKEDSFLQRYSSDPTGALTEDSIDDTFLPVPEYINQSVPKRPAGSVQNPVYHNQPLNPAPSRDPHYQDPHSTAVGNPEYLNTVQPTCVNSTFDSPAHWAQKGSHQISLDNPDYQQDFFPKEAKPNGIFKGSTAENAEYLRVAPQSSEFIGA

The term IC50 denotes the concentration at which inhibition is half-maximal. In turn, `CCn1cnc2c(Nc3ccc(OC)cc3)nc(NCCN)nc21` gave an IC50 in assay [1] of 550 nM. That is a sub-micromolar value.

Take `CCn1cnc2c(Nc3cccc(C#N)c3)nc(NCCN)nc21.Cl`: the IC50 in assay [1] is 560 nM; in assay [2] it was greater than 10 µM; in assay [3], 78 µM; in assay [4] it was greater than 500 µM; in assay [5] (Homo sapiens, T-24), 5.24 µM.

As to `CCn1cnc2c(Nc3cccc(C(F)(F)F)c3)nc(NCCN)nc21.Cl`, the IC50 in assay [1] is 700 nM; in assay [2], greater than 10 µM; in assay [3], 50 µM; in assay [4] it was 500 µM; in assay [5] (Homo sapiens, T-24), 6.08 µM.

Turning to `CCn1cnc2c(Nc3cccc(Cl)c3)nc(N[C@@H]3CCCC[C@@H]3N)nc21` (stereo in doubt), the IC50 in assay [1] stood at 31 nM.

On to `CCn1cnc2c(Nc3cccc(F)c3)nc(NCCN)nc21` [listing 1 of 2 here], for which the IC50 in assay [1] was found to be 600 nM; in assay [5] (Homo sapiens, T-24), 6.5 µM.

Compound `CCn1cnc2c(Nc3cccc(C#N)c3)nc(N[C@H]3CC[C@H](O)CC3)nc21` registered an IC50 in assay [1] of 28 nM.

As for `CCn1cnc2c(Nc3ccc(F)cc3)nc(NCCO)nc21`, in assay [1], the IC50 came to 380 nM.

On to `CCn1cnc2c(Nc3cccc(Cl)c3)nc(NCCO)nc21`, for which the IC50 worked out at 330 nM in assay [1] and 17.5 µM in assay [5] (Homo sapiens, T-24).

`CCn1cnc2c(Nc3cccc(Cl)c3)nc(N[C@H]3CC[C@@H](N)CC3)nc21` (stereo in doubt): half-maximal inhibition in assay [1] (IC50) required 140 nM. This counts as sub-micromolar.

With `CCn1cnc2c(Nc3cccc(F)c3)nc(N[C@H]3CC[C@H](O)CC3)nc21`, it took 32 nM to reach half-maximal inhibition in assay [1] (IC50). Compared with the last compound, the IC50 is about 4.4-fold lower.

As for `CCn1cnc2c(Nc3cccc(Cl)c3)nc(N[C@@H]3CCCC[C@@H]3N)nc21` (stereo in doubt; 12), the IC50 in assay [1] came out at 110 nM; in assay [2], 2 µM; in assay [3], 30 µM; in assay [4] it was 335 µM; in assay [5] (t-24) it was 1.35 µM.

Regarding `CCn1cnc2c(Nc3cccc(Cl)c3)nc(N[C@H]3CC[C@H](N)CC3)nc21`, 39 nM corresponded to half-maximal inhibition in assay [1] (IC50).

On to `CCn1cnc2c(Nc3cccc(C(F)(F)F)c3)nc(NCCO)nc21`, for which the IC50 entry in assay [6] is on record as “Not Active”.

`CCn1cnc2c(Nc3cccc(C#N)c3)nc(N[C@@H]3CCCC[C@@H]3N)nc21` gave an IC50 in assay [1] of 350 nM.

For the compound `CCn1cnc2c(Nc3cccc(OC)c3)nc(N[C@H]3CC[C@@H](N)CC3)nc21`, the IC50 in assay [1] came to 340 nM. The IC50 values of the last two compounds are within 1.5-fold of each other.

Take `CCn1cnc2c(Nc3cccc(Cl)c3)nc(N[C@H]3CC[C@@H](N)CC3)nc21` (stereo in doubt; 15): the IC50 in assay [1] came out at 39 nM; in assay [5] (Homo sapiens, T-24), 0.54 µM.

In assay [5] (Homo sapiens, T-24), `CCn1cnc2c(Nc3cccc(Cl)c3)nc(N[C@H]3CC[C@@H](O)CC3)nc21` returned an IC50 of 0.83 µM.

On to `CCn1cnc2c(Nc3cccc(OC)c3)nc(NCCN)nc21`, for which the IC50 was 550 nM in assay [1] and 9.9 µM in assay [5] (Homo sapiens, T-24).

`CCn1cnc2c(Nc3cccc(F)c3)nc(N[C@H]3CC[C@H](N)CC3)nc21` had an IC50 in assay [1] of 150 nM.

`CCn1cnc2c(Nc3cccc(F)c3)nc(NCCO)nc21` showed an IC50 in assay [1] of 440 nM. This IC50 lies about 2.9-fold higher than the previous one.

In turn, `CCn1cnc2c(Nc3cccc(F)c3)nc(N[C@H]3CC[C@@H](N)CC3)nc21` displayed an IC50 in assay [1] of 350 nM.

For the compound `CCn1cnc2c(Nc3cccc(Cl)c3)nc(N3CCCCC3CO)nc21` (stereo not drawn), the IC50 is 39 nM in assay [1] and 3.65 µM in assay [5] (Homo sapiens, T-24).

With `CCn1cnc2c(Nc3cccc(Cl)c3)nc(N[C@H]3CCC[C@@H](N)C3)nc21`, the IC50 amounted to 120 nM in assay [1]; 6 µM in assay [3]; 150 µM in assay [4]; 1.5 µM in assay [5] (Homo sapiens, T-24).

As to `CCn1cnc2c(Nc3cccc(C(F)(F)F)c3)nc(N[C@H]3CC[C@H](N)CC3)nc21`, half-maximal inhibition in assay [1] (IC50) required 140 nM.

In turn, `CCn1cnc2c(Nc3cccc(C#N)c3)nc(N[C@H]3CC[C@@H](N)CC3)nc21` registered an IC50 in assay [1] of 350 nM.

`CCn1cnc2c(Nc3cccc(OC)c3)nc(N[C@H]3CC[C@H](N)CC3)nc21`: the half-maximal inhibitory concentration (IC50) in assay [1] was found to be 160 nM.

Consider `CCn1cnc2c(Nc3cccc(Cl)c3)nc(N3CCC[C@@H]3CN)nc21`, for which the IC50 stood at 41 nM in assay [1] and 2.35 µM in assay [5] (Homo sapiens, T-24).

In turn, `CCn1cnc2c(Nc3cccc(C(F)(F)F)c3)nc(N[C@H]3CC[C@@H](N)CC3)nc21` registered an IC50 in assay [1] of 290 nM.

Consider `CCn1cnc2c(Nc3ccc(F)cc3)nc(NCCN)nc21` [listing 1 of 2 here], for which the IC50 in assay [1] stood at 450 nM. Compared with the last compound, the IC50 is about 1.6-fold higher.

In turn, `CCn1cnc2c(Nc3ccc(F)cc3)nc(N[C@H]3CC[C@H](N)CC3)nc21` gave an IC50 in assay [1] of 31 nM. This IC50 lies about 15-fold lower than the previous one.

Consider `CCn1cnc2c(Nc3cccc(OC)c3)nc(N[C@H]3CC[C@H](O)CC3)nc21`, for which, in assay [1], the midpoint of inhibition, the IC50, lay at 90 nM. Against the preceding compound, the IC50 is about 2.9-fold higher.

Turning to `CCn1cnc2c(Nc3cccc(F)c3)nc(NCCN)nc21` [listing 2 of 2 here], in assay [1], half-maximal inhibition (IC50) was put at 600 nM.

For the compound `CCn1cnc2c(Nc3cccc(Cl)c3)nc(N[C@@H]3CCCC[C@@H]3N)nc21` (stereo in doubt; 13), the IC50 in assay [1] worked out at 25 nM; in assay [2], 5.1 µM; in assay [3], 13.5 µM; in assay [4] it was 150 µM; in assay [5] (t-24), 0.48 µM.

Regarding `CCn1cnc2c(Nc3cccc(Cl)c3)nc(N3CCC[C@@H]3CO)nc21`, the IC50 in assay [1] is 80 nM; in assay [7] it was “Not Active”; in assay [3], 38.5 µM; in assay [4] it was greater than 500 µM; in assay [5] (Homo sapiens, T-24), 6.71 µM.

On to `CCn1cnc2c(Nc3cccc(Cl)c3)nc(NCCN)nc21`, for which the IC50 in assay [1] is 80 nM; in assay [2] it was greater than 100 µM; in assay [3] it was 31.5 µM; in assay [4] it was 180 µM; in assay [5] (Homo sapiens, T-24), 3.16 µM.

In assay [1], `CCn1cnc2c(Nc3cccc(F)c3)nc(N[C@@H]3CCCC[C@@H]3N)nc21` had an IC50 of 250 nM.

`CCn1cnc2c(Nc3cccc(C(F)(F)F)c3)nc(NCCN)nc21`: the IC50 in assay [1] was 700 nM.

On to `CCn1cnc2c(Nc3cccc(OC)c3)nc(N[C@@H]3CCCC[C@@H]3N)nc21`, for which half-maximal inhibition in assay [1] (IC50) required 230 nM.

`CCn1cnc2c(Nc3cccc(C#N)c3)nc(NCCN)nc21` had an IC50 in assay [1] of 560 nM.

For `CCn1cnc2c(Nc3cccc(C#N)c3)nc(NCCO)nc21`, in assay [6], the IC50 entry is “Not Active”.

On to `CCn1cnc2c(Nc3cccc(OC)c3)nc(NCCO)nc21`, for which it took 1000 nM to reach half-maximal inhibition in assay [1] (IC50).

Turning to `CCn1cnc2c(Nc3ccc(F)cc3)nc(N[C@@H]3CCCC[C@@H]3N)nc21`, the IC50 in assay [1] worked out at 150 nM.

`CCn1cnc2c(Nc3cccc(C(F)(F)F)c3)nc(N[C@@H]3CCCC[C@@H]3N)nc21` yielded a half-maximal inhibitory concentration (IC50) in assay [1] of 310 nM.

`CCn1cnc2c(Nc3ccc(F)cc3)nc(N[C@H]3CC[C@H](O)CC3)nc21` had an IC50 in assay [1] of 40 nM.

In assay [1], `CCn1cnc2c(Nc3cccc(C#N)c3)nc(N[C@H]3CC[C@H](N)CC3)nc21` registered an IC50 of 85 nM. This IC50 lies about 2.1-fold higher than the previous one.

In assay [1], `CCn1cnc2c(Nc3ccc(F)cc3)nc(N[C@H]3CC[C@@H](N)CC3)nc21` gave an IC50 of 100 nM.

As to `CCn1cnc2c(Nc3cccc(Cl)c3)nc(N[C@H]3CC[C@H](O)CC3)nc21`, the IC50 in assay [1] came out at 30 nM.

Regarding `CCn1cnc2c(Nc3ccc(F)cc3)nc(NCCN)nc21` [listing 2 of 2 here], the IC50 in assay [1] stood at 450 nM; in assay [5] (Homo sapiens, T-24) it was 8.3 µM.

Consider `CCn1cnc2c(Nc3cccc(C(F)(F)F)c3)nc(N[C@H]3CC[C@H](O)CC3)nc21`, for which the IC50 in assay [1] turned out to be 28 nM. That is a double-digit nanomolar value.
